Consider six compounds from ChEMBL document CHEMBL1130162, “Structure-activity relationships of cysteine-lacking pentapeptide derivatives that inhibit ras farnesyltransferase” (J Med Chem, 1997).

SMILES strings stand for the structures.

The term IC50 denotes the concentration needed to halve the response being measured. A higher IC50 goes with weaker potency.

Assay [1] has as its target T1, Protein farnesyltransferase (Rattus norvegicus, UniProt Q02293+Q04631). Kind of assay: Inhibition of rat brain farnesyltransferase in 50 mM HEPES buffer. Put shortly:
(§1)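 40-fold purified rat brain FTase at pH 7.4 with 1.2 mM MgCl2, leupeptin, pepstatin and PMSF. Substrates: [1-3H]farnesyl pyrophosphate (0.12 μM final) and biotinyl-aminoheptanoyl-TKCVIM peptide (0.1 μM final). Compounds were serially diluted from DMSO and incubated 30 min at 37 °C. Stopped with streptavidin beads in acidic Mg acetate/BSA and scintillation counted.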

Assay [2] addresses T1, Protein farnesyltransferase. As to the kind of experiment: Inhibition of rat brain farnesyltransferase in 30 mM potassium phosphate buffer. Put shortly:
as §1

Assay [3] shares this target. Kind of assay: Inhibition of rat brain farnesyltransferase in 5 mM potassium phosphate and 50 mM HEPES buffer. Put shortly:
as §1

The target in assay [4] is Protein farnesyltransferase (Homo sapiens, UniProt P49354+P49356). As to the kind of experiment: Inhibition of human farnesyltransferase. The assay is classed as protein-complex assay.
For assay [5], the target named is T1, Protein farnesyltransferase. As to the kind of experiment: Inhibitory concentration against rat brain farnesyltransferase. The method in brief:
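Rat brain FTase (40-fold purified), pH 7.4, in 30 mM potassium phosphate, 5 mM phosphate plus 50 mM Hepes, or 50 mM Hepes. Buffer also held 7 mM DTT, 1.2 mM MgCl2 and protease inhibitors. Final substrates were 0.12 μM [1-3H]FPP and 0.1 μM biotinyl-aminoheptanoyl-TKCVIM, with inhibitor varied from DMSO stock. Reaction ran 30 min at 37 °C, was stopped with streptavidin beads, and was counted by scintillation proximity. Generally n = 2.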

In assay [6] the target is geranylgeranyltransferase type-I (Rattus norvegicus, UniProt P53610+Q04631). Kind of assay: Inhibition of rat brain Geranylgeranyl transferase type I. Particulars: in the assay text read “rat” for “rat brain”. The method in brief:
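Rat GGTase-I expressed in Sf9 cells, assayed like the FTase test. Substrates were geranylgeranyl pyrophosphate and biotinyl-aminoheptanoyl-Thr-Lys-Cys-Val-Ile-Leu, with inhibitor varied from DMSO stock. Incubation at 37 °C. Streptavidin bead capture with radioactivity count as the read-out.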

For the compound `C[C@H](NC(=O)[C@@H](Cc1c[nH]c2ccccc12)NC(=O)[C@@H](COP(=O)(O)O)NC(=O)[C@@H](Cc1ccc(OCc2ccccc2)cc1)NC(=O)[C@@H](Cc1cnc[nH]1)NC(=O)OCc1ccccc1)C(N)=O`, the IC50 in assay [1] amounted to 660 nM; in assay [2], 240 nM; in assay [3] it was 360 nM.
In the case of `C[C@@H](NC(=O)[C@H](Cc1c[nH]c2ccccc12)NC(=O)[C@H](COCc1ccccc1)NC(=O)[C@H](Cc1ccc(OCc2ccccc2)cc1)NC(=O)[C@H](Cc1c[nH]cn1)NC(=O)OCc1ccccc1)C(N)=O` (single isomer, unassigned), the IC50 was found to be 1600 nM in assay [1]; 10 nM in assay [4]; 20 nM in assay [5]; 1250 nM in assay [6]; 20 nM in assay [2]; 76 nM in assay [3].
As to `C[C@H](NC(=O)[C@@H](Cc1c[nH]c2ccccc12)NC(=O)[C@@H](COCc1ccccc1)NC(=O)C(Cc1ccc(CP(=O)(O)O)cc1)NC(=O)[C@@H](Cc1cnc[nH]1)NC(=O)OCc1ccccc1)C(N)=O` (some centres not stated), the IC50 in assay [1] came to 190 nM; in assay [2], 200 nM; in assay [3] it was 280 nM.
The corresponding values for `C[C@H](NC(=O)[C@@H](Cc1c[nH]c2ccccc12)NC(=O)[C@@H](COCc1ccccc1)NC(=O)[C@@H](Cc1ccc(OP(=O)(O)O)cc1)NC(=O)[C@@H](Cc1c[nH]cn1)NC(=O)OCc1ccccc1)C(N)=O` are 6 nM, 13 nM and 9 nM.
In the same order, the values of `CCOP(=O)(Cc1ccc(CC(NC(=O)[C@@H](Cc2cnc[nH]2)NC(=O)OCc2ccccc2)C(=O)N[C@H](COCc2ccccc2)C(=O)N[C@H](Cc2c[nH]c3ccccc23)C(=O)N[C@@H](C)C(N)=O)cc1)OCC` (some centres not stated) are 75 nM, 25 nM and 49 nM.
In the case of `C[C@@H](NC(=O)[C@H](Cc1c[nH]c2ccccc12)NC(=O)[C@H](COCc1ccccc1)NC(=O)[C@H](Cc1ccc(O)cc1)NC(=O)[C@H](Cc1c[nH]cn1)NC(=O)OCc1ccccc1)C(N)=O` (single isomer, unassigned), the IC50 in assay [1] is 510 nM; in assay [5] it was 35 nM; in assay [2], 35 nM; in assay [3], 102 nM.
